Results taken from the EternaBench riboswitch data.

Tested on: MS2 coat protein
Assay: apparent Kd, MS2 coat protein; higher = weaker binding; RNA-MaP array; FMN 200 µM where present
In short: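 The apparent Kd is the median of filtered binding-curve fits, one per cluster, to green signal normalised to red-channel RNA signal and control-cluster median Fmax. The clusters were on Illumina sequencing chips, and stalled E. coli RNA polymerase had transcribed the designs on them. Titration used SNAP-549-labelled MS2 coat protein from 0.7 or 1.5 nM, doubling to 3 µM, without and then with constant ligand, in 100 mM Tris-HCl pH 7.5, 80 mM KCl, 4 mM MgCl2, BSA, DTT, yeast tRNA and Tween-20.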

[1] = designed as: OFF switch for flavin mononucleotide, no ligand
[2] = ligand present: flavin mononucleotide, designed as: OFF switch for flavin mononucleotide
[3] = designed as: ON switch for flavin mononucleotide, no ligand
[4] = ligand present: flavin mononucleotide, designed as: ON switch for flavin mononucleotide

Sequence	apparent Kd [1] [nM]	apparent Kd [2] [nM]	apparent Kd [3] [nM]	apparent Kd [4] [nM]
UUAAAUCAUGUAGGAUAUGCAUGGCGAAGCUACGCAGAAGGACAUGAGGAUCACCCAUGUUCAAGCUACCGAGUUCGGUGGCAA	23.3	148	–	–
UGGUACUAGGGAGGAUAUGGGAAGGUACAUGAGGAUCACCCAUGUUUAAGAAUGCCGAGAGGCAACUAGAAGGCCCUAGUACCU	–	–	204	13.6
AUAAUGAGAGGAUAUACAUGAGGAUCACCCAUGUUAUUAUCACGGCGAGCUCCAUUACGUAGAAGGCUCAUUUA	16.5	44.7	–	–
CACACGAAAGUCGAACGAUGAUCCAGAAGGAGUAUAACAUGACAUGAGGAUCACCCAUGUGCCAACUAGGAUAUGGAUCAUGGG	86.3	15.1	–	–
GGGUACAUCGGAGGAUAUCAUGUAAACACAUGAGGAUCACCCAUGUCGAUGGAGACAUCGGAGAUUGAGAAGGCCGAUGUACCG	–	–	111	7.62
AGCUGUGGCCGAGGAUAUCACGAACCAUGGAAAACCAUGGAAAUUCUACAUGAGGAUCACCCAUGUGAGAAGGCGGUCUCAGCA	18.1	17.2	–	–
AAAGUUGGUAGGCCCUUGGAACAUGAGGAUCACCCAUGUAAGGAGGAUAUGCCCGGUACCCGCUGGCAGAAGGCCUUAUAAGAA	20.5	143	–	–
CAUAACUUUUCUCAUGUAAACAUGAGGAUCACCCAUGUAAUGAGAAGGAGGAGGCAGAGAGAAUCCUAGGAUAUCAGAAUUGUU	6.77	6.43	–	–
GCUCGCGUCGGUUCGCUGGCCUGAGAGGAUAUCCACUGGCAUGUCGACAUGAGGAUCACCCAUGUGGAGAAGGCUCAGGAUAAA	311	552	–	–
AUGUUACAUGAGGAUCACCCAUGUCAGGAUAUCUAUCAUAGCAUAGAAAUAUGCGGGUAGAGAAGGGACUAUCC	15.4	13.8	–	–
CCAUGCAUAGCGAUAUGAUCGAGAGAUCAUGUCGCUAAAUUUAGAAGGACAUGAGGAUCACCCAUGUAGGAUAUGGGAGCAUGU	–	–	222	49.7
UGCAUGGUAGGAUAUACGGAACAUUAGGGUUUGUUAUGUAGACAUGAGGAUCACCCAUGUAGAAGGGCCGUGCU	37.9	60.8	–	–
CGUUUGGGAGGAUAUCCAAUAUAUGACAUGAGGAUCACCCAUGUUUCCACUCGUACCUCCGGAGAAGGCCCUGCGU	22.9	21	–	–
AAUAAACACACAGGAUAUAGCAUCGUCGUUGCGAACUUAGCGACGACGAUGCUAGAAGGGUGAACACAUGAGGAUCACCCAUGU	–	–	–	38.4
UUGGACGUCGUAGGAUAUGUAGGAUAUUCCUACAUGAGGAUCACCCAUGUUGACAUGGAAGAAGGACAGAAGGACCAUGUCCAU	–	–	451	14.8
AAAGAAAAACUAGAGGAUAUCCGAGUGGUAACAUGAGGAUCACCCAUGUGAUGAAAGGAACAUGAGGAGAAGGCUAGAAGAAAAA	–	–	21.7	8.11
ACUACGAUAGCGAUAUGAUCGAGAGAUCAUGUCGCUAAAUUUAGAAGGACAUGAGGAUCACCCAUGUAGGAUAUGGGUCGUAGA	–	–	28	9.62
UAUAUAUAGUAAGGAUAUGUAUUUAUUUCAUAAACAGAAGGUACUGACAUGAGGAUCACCCAUGUUUUAGUGUGGGCAUGUAGA	81.8	121	–	–
AUAAAUCAUGUAGGAUAUGCGUGGCGAAGCUAUGCAGAAGGACAUGAGGAUCACCCAUGUCUUUCCGUCUGCGUACAGACGGAA	33.4	311	–	–
GGUAGAAACAUUAACAUGAGGAUCACCCAUGUCAAAAGAAAUGAGGAUAUCGUAUUCAAUGUAUAUGAGAAGGCAUGGUCUGCC	–	–	15.7	10.7
AGAAACUACGAGAAGGACAAAACCGGUGCCGCAAACAUGAGGAUCACCCAUGUAGGAUAUCGUAGUUUCAGGAUCGUGAGAUCA	9.2	31.2	–	–
GUAGAGUCAGGAUAUACGAGAUCGAAAGAUCUGUGAUCCAUACAUGAGGAUCACCCAUGUAGAAGGGACUCUAC	33.7	364	–	–
GGUACCAUCACAGGAUAUGCUUUUCUUUGGGAAGCAGAAGGGUGUAACAUGAGGAUCACCCAUGUGGUACCAGGGCGUGAGCCC	–	–	170	14.8
AACAUGAGGAUCACCCAUGUCCCACCAGAAGGCUGGCGGUCAUGGGAAAGGCCACGACAAAUAACAGAGGAUAUGGUGAAUGCA	–	–	168	33.2

Sequence	apparent Kd [1] [nM]	apparent Kd [2] [nM]	apparent Kd [3] [nM]	apparent Kd [4] [nM]
AACCGGGAGAAGCAGGAUAUUGCCUCUUCAACAUGAGGAUCACCCAUGUAAGUAAAUUGACGAUACAAGAAGGGCUGCUCCUUAC	–	–	118	38.1
ACAUGAUAUGUAGGAUAUCACAACAUGAGUUUUAAUAUUGUUAUUUAGGAUUGAGAAGGACAUUUACAUGAGGAUCACCCAUGU	17.5	14.6	–	–
AGUCCGGAACAGAAGGACAUGAGGAUCACCCAUGUAGGAUAUGUUGUGCGGCGUUAGGGAGGUGCCUGCGUGUGGGCGGAUCUC	–	–	14.1	6.56
GUAGCAAUCGGAGGAUAUUCAUACCGGAAACGGACAUGAGGAUCACCCAUGUGGCGAAAGCCUUGGGAGAAGGCCGAUUGCUAC	–	–	614	21.2
ACAGUGCGAGGAUAUACAUGAGGAUCACCCAUGUGAGAGAAAUAAGUGAGGAAGAAAAGUAGAAGGCGCGUUGA	75.5	91.7	–	–
CAAAAGUAUAACAAUUUCGAGGCACAGGAUAUGAGUGUGCACAUGAGGAUCACCCAUGUUAUAACUUAGAAGGGUGACCAUUGC	–	–	265	443
GGGCUGUCAGGAUAUGGGCUCGGGCUCGAAAGGGCUCGGGCUCAGAAGGGACAUGAGGAUCACCCAUGUGGCCC	35.7	32.8	–	–
CCGGGACAUGAGGAUCACCCAUGUUUCGUUUAUAGUAAAGCACAGGAUAUGAUGAAACAGGUUUCUCAGAAGGGUGUUCCGAAA	–	–	63.2	67.8
AUAUUGUGAGGAUAUCCAAUAUAUGACAUGAGGAUCACCCAUGUUUCCACUCGUACCUCCGGAGAAGGCACUUAAA	20.5	23.2	–	–
UCCUGAUUGAGAGUUAGGAGUGGUAGAAGGCGACCGGUGCCAGAUGACAUGAGGAUCACCCAUGUCGAGGAUAUACCACAGAAU	8.04	15.4	–	–
CGAAGUCCGUAGAAGGGUGACAUGAGGAUCACCCAUGUGCGAGCGGAGGGAGUCAGCGGCUCGCCACAGGAUAUACGGAGCACG	–	–	61.2	51
CAGUCUACAGGAUAUACAUGAGGAUCACCCAUGUGUAUCAACCUUCUGUAAUCCACAUGUAGAAGGGUAGACUG	14.8	13.5	–	–
UAGUAUUAACGAGGAUAUAAUAUGUUCAAUUUUUUAUAUUGUUUACAUGAGGAUCACCCAUGUUAUUAGAAGGCGUAUGGGAUU	–	–	67.2	58.8
UAAAAGCUAGGAUAUACAUGAGGAUCACCCAUGUCACGGGUCCACUCAUCCUAUACGUGUAGAAGGAGCGACCC	–	19.2	–	–
CGCAAACAUGAGGAUCACCCAUGUCAAUGUGAUCAAGGAUAUGGGUUCCGAAAUGGAACACCAGAAGGUGAGUAAU	–	–	142	37.3
CUUUUGUGAGGAUAUCAGUAGUAAAAUAAUAAAAUUACUACUGAGAAGGCACAUGAGGAUCACCCAUGUUCCUC	32.5	174	–	–
AGCAACAUGAGGAUCACCCAUGUUGGUUCGAAAACGGACUCACAGGAUAUGCGGCGUAAUCGCUCGCAGAAGGGUGCGUCCUCA	–	–	14.1	25.6
GCAGCGUAUGUAGGAUAUCGGUCAGUUUCUGAUCGAGAAGGACAUGAGGAUCACCCAUGUAAAAUACCGACUUUGUCGGGCUGC	6.43	8.11	–	–
UUUAGUUGCGGGCAGGAUAUGUAUUAAAAUACAUGAGGAUCACCCAUGUGCGGGUGUAACACCCGACAGAAGGGCCAAUCGCGAC	–	–	388	28.6
CUUUAGUGAGGAUAUCUGGCUUCGAUCGUGAGAUCGAGGCUAGAGAAGGCACAUGAGGAUCACCCAUGUUCCUC	40.1	439	–	–
AGUACUCAAAGAGUACGCGUAAGCACAUGAGGAUCACCCAUGUAGGAUAUGCUACUCAAAGAGUAGUAGAAGGACAUAUACCUC	5.2	6.34	–	–
CGCUCAGAGAACGAUACGAAUAGACAUGAGGAUCACCCAUGUAGAAGGACAACGGAAUAAACGUUGUAGGAUAUACAUUUAGCG	24.6	52.6	–	–
UGAUCGAGAGAUCUUAGAUUCUGGUAGGAUAUACAACAGUUGCGCUUUACAUGAGGAUCACCCAUGUAGAAGGACUAGAGUCUA	7.55	8.78	–	–
GUUAUUAACAAGAAGGCAUACAUGAGGAUCACCCAUGUUCUACAUGGAUAAUGAGGAUAUUGCUAAUACAUGAGGAUCACCCAU	48.8	53.8	–	–
